DENV2 CPE rescue – protects cells from dengue virus 2 cytopathic effect; 350,000 tested, 1.7% active; CPE inhibition, % at 9.99 µM; DENV2-infected cells, cytopathic effect rescue, plate reader; AID 651640; in the data active = CPE inhibition above about 20%, passing the limit was not always enough; inconclusive = no clear call, values can overlap the other calls; tested in BHK-21 cells
S100A4 inh HTS – inhibitors of human S100A4 binding to myosin IIA peptide; 360,000 tested, 0.14% active; S100A4/TAMRA-MyoIIA peptide fluorescence polarization; inhibition, % at 10.7 µM;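 active = mean inhibition of at least 70% across replicates, with every replicate also reaching that level; inconclusive = mean inhibition reaches 70% but some replicates fall short; inactive = mean inhibition below 70%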
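Assay system: human S100A4 monomer with TAMRA-labelled myosin IIA peptide / Buffer or medium: Calcium-containing HEPES buffer, pH 7.2 / Reagent: TAMRA-labelled myosin IIA heavy-chain peptide probe, 5 nM / Compound: one dose per compound / Timing: polarization read 5 min after assay mix addition, stable 5–60 min / Benchmarks: neutral control DMSO, positive control TFP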
E-selectin induc – E-selectin induction on HUVECs. P16581. HUVEC E-selectin immunofluorescence imaging; normalized: neutral wells 0, TNF-alpha wells 100. activation, % at 7.58 µM. 260,000 tested, 0.37% active. AID 686992;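 active = mean E-selectin-positive cell signal at least 10% of the positive control, reached in at least 60% of replicates, without over 20% cell loss; inconclusive = no rule given, readout overlaps actives, possibly toxicity-flagged; inactive = the rest, including those meeting only one limit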
Target sequence (P16581 whole entry, looked up): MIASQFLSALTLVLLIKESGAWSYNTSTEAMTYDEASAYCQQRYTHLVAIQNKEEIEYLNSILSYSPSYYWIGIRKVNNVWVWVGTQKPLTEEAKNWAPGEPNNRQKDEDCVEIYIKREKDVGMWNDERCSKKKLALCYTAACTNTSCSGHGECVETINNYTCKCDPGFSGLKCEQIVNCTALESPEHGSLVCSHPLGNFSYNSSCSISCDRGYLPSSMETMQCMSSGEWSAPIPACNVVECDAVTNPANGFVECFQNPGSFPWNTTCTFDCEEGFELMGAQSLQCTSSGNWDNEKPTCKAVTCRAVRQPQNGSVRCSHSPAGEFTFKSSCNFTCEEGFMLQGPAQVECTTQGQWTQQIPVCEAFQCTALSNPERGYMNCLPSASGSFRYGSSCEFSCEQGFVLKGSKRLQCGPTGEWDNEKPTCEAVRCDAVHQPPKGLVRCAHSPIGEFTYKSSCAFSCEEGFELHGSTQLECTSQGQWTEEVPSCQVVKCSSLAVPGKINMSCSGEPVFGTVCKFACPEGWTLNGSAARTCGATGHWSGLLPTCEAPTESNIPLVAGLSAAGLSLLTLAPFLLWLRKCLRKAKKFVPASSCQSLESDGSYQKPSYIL
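Material: HUVEC primary endothelial cells; Amount: 3,000 cells per well; Dosing: single concentration; Medium: EGM-2 growth medium on 0.1% gelatin-coated wells; Read-out basis: percent E-selectin-positive cells; Signal: immunofluorescence imaging; Control set: TNF-alpha, DMSO.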
Xi reactivation – reactivates the inactive X chromosome in mouse fibroblasts; XiGFP mouse fibroblasts, % GFP-positive cells imaging, 3 d; cells co-treated with 5-aza-dC sensitizer; scaled so ellipticine positive control = 100%; activation, % at 7.58 µM; 360,000 tested, 0.055% active;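 active = mean normalized replicate activation at least 10% and every replicate at or above 10%; inconclusive = only one of the two criteria met; inactive = mean below 10% and not all replicates reach 10%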
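System: 68-5-11 XiGFP fibroblast line; Timing: 3 days compound exposure; Compound dosing: one concentration, pinned; Benchmarks: positive control ellipticine, 6 µM final; Buffer or medium: DMEM containing 5-aza-dC.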
Hits are given with their value; - = inactive; ? = inconclusive; . = no result shown; ! = a repeat was not active. Rows were chosen to be rich in hits. Some 2% of all compounds tested hit in one or more screens of this group.

SMILES	DENV2 CPE rescue	S100A4 inh HTS	E-selectin induc	Xi reactivation
COCCCNc1nccn2ccnc12	-	-	-	-
COCC(=O)N(C)C[C@H]1Oc2ncc(C#Cc3ccc(OC)cc3)cc2C(=O)N([C@@H](C)CO)C[C@H]1C	-	-	-	-
C[C@@H]1CN([C@H](C)CO)C(=O)c2cc(C#CCC3CCCC3)cnc2O[C@H]1CN(C)S(=O)(=O)c1cccs1	-	-	-	-
CCN(CC)CCN(C(=O)Cn1nnc(-c2ccc(C)o2)n1)C(C(=O)NC(C)(C)C)c1cccs1 (stereo not drawn)	-	-	128	-
C[C@@H]1CN([C@@H](C)CO)C(=O)c2cccc(NC(=O)CCCCCC(=O)Nc3ccccc3N)c2O[C@H]1CN(C)C(=O)Nc1ccc(F)cc1	48.5	-	-	-
CCCNC(=O)N1CC2(C1)CN(C(=O)Nc1ccc(F)cc1)[C@H](CO)c1[nH]c3cc(OC)ccc3c12	23.2	-	-	-
O=C(N[C@H]1CC[C@H](CCNS(=O)(=O)c2ccc(Cl)cc2)O[C@H]1CO)c1ccccn1	60	-	-	-
CN(C)CCCN1c2ccc3ccccc3c2Sc2cccc(Cl)c21	-	-	-	-
Cn1cc(/C=C/c2cc[n+](C)cc2)c2cc(F)ccc21	.	-	.	.
CS(=O)(=O)NCCNc1ccc(Cl)cc1[N+](=O)[O-]	.	-	-	-
Cc1ccc(C(=O)O/N=C(\N)c2ccccn2)cc1	28.8	-	.	-
COc1ccc(/C=C\c2onc(C)c2S(=O)(=O)N2CCC(C(=O)NCCC(C)C)CC2)cc1	-	-	.	-
O=C(Nc1ccccc1)N1CCc2c([nH]c3ccccc23)C1C(F)(F)F (stereo not drawn)	-	-	-	-
C[C@@H]1CN([C@H](C)CO)C(=O)c2cccc(NC(=O)c3ccc(-c4nccs4)cc3)c2O[C@@H]1CN(C)Cc1ccc(C(F)(F)F)cc1	-	-	-	-
O=C(Cc1ccccn1)NCC[C@@H]1CC[C@@H](NS(=O)(=O)c2ccc(Cl)cc2)[C@@H](CO)O1	34	-	-	-
CCCNC(=O)N1[C@H](CO)[C@@H](c2ccccc2)C12CN(C(=O)C1CCCCC1)C2	85	-	-	-
CC(C)NC(=O)N(C)C[C@@H]1Oc2cc(C3=CCCC3)ccc2S(=O)(=O)N([C@H](C)CO)C[C@@H]1C	47	-	-	-
CN(C)CC#Cc1ccc([C@@H]2[C@H](CO)N3CCCCN(C(=O)Nc4cc(F)ccc4F)C[C@@H]23)cc1	-	-	-	-
COc1ccc(NC(=O)N(C)C[C@H]2Oc3c(NC(=O)c4nc5ccccc5s4)cccc3C(=O)N([C@@H](C)CO)C[C@H]2C)cc1	32!	-	-	-
COc1ccc(NC(=O)N(C)[C@H]2C[C@H]3c4[nH]c5ccccc5c4CCN3C(=O)[C@H]2CO)cc1	-	-	-	-
COc1ccccc1C(=O)Nn1c(C)nc2ccccc2c1=O	-	-	.	-
CC(C)CCNC(=O)[C@H](Cc1ccccc1)N1Cc2ccccc2C1=O	-	-	76	-
C[C@@H]1CN([C@H](C)CO)C(=O)Cc2cc(NC(=O)Cc3ccccc3)ccc2O[C@@H]1CN(C)C(=O)Nc1ccc2c(c1)OCO2	27.8	-	-	-
C[C@@H]1CN([C@H](C)CO)C(=O)c2cccc(NC(=O)c3nc4ccccc4s3)c2O[C@H]1CN(C)C(=O)NC1CCCCC1	45	-	-	-
CC(C)NC(=O)N1C[C@H]2[C@@H](c3ccccc31)[C@@H](CO)N2C(=O)c1ccccn1	114.8	-	-	-
SMILES	DENV2 CPE rescue	S100A4 inh HTS	E-selectin induc	Xi reactivation
C[C@@H]1CN([C@@H](C)CO)C(=O)Cc2cc(NC(=O)Nc3ccc(C(F)(F)F)cc3)ccc2O[C@H]1CN(C)S(=O)(=O)c1cccs1	35	-	-	-
Cc1ccccc1S(=O)(=O)N(C)C[C@@H]1OCc2cnnn2CCCC(=O)N([C@@H](C)CO)C[C@H]1C	-	112!	-	-
COC(=O)Cn1c2ccccc2c(=O)n1C(C)C	21	-	-	-
Cc1cc(C)n2c(Nc3c(C)cccc3C)c(-c3cccnc3)nc2n1	-	-	-	-
C=CCNC(=O)COc1ccc(S(=O)(=O)Nc2ccc(OCC)cc2)cc1	.	.	-	-
CC(C)Oc1ccc(N2CC(C(=O)Nc3ccc4c(c3)OCO4)CC2=O)cc1 (stereo not drawn)	-	-	-	-
COc1ccccc1N(CC(=O)N1CCCC1)S(=O)(=O)c1ccc(C)cc1	54	-	-	-
CN1CCC2CC1c1cc(-c3ccc(C(F)(F)F)cc3)ccc12 (stereo not drawn)	21	-	-	-
CC[C@@]1(C(=O)OC)N[C@H](CN(C)S(=O)(=O)c2ccccc2)[C@@H]2C(=O)N(Cc3ccccc3)C(=O)[C@@H]21	-	-	.	-
CN(C)c1ccc(/C=C/c2ccc3c4ccccc4ccc3[n+]2-c2ccccc2)cc1	.	156	217	-
COc1ccc(CNC(=O)c2cc3c(c(-c4cccc(-c5ccc(C#N)cc5)c4)n2)[C@@H](CCO)N([S@](=O)C(C)(C)C)C3)cc1	-	-	-	-
O=C1NC(Cc2ccccc2)c2nc3ccc(Cl)cc3c(=O)n2-c2ccccc21 (stereo not drawn)	68	-	-	-
C[C@H]1CN([C@@H](C)CO)C(=O)c2cccc(NC(=O)c3ccncc3)c2O[C@@H]1CN(C)Cc1ccc(C(=O)Nc2ccccc2N)cc1	-	-	58	-
CC1=C(C(=O)N(C)C)CC(CC(=O)NC2CCCCC2)C(=O)N1Cc1ccc(C(C)(C)C)cc1 (stereo not drawn)	43	-	.	-
Cc1c(C(=O)Nc2ccccc2F)sc2ncn(CC(=O)N3CCOCC3)c(=O)c12	52	-	.	-
S=C(Nc1ccc(Cl)cc1)N(CCCN1CCOCC1)Cc1cccs1	-	-	-	-
Cc1ccc2c(COC(=O)CNC(=O)c3ccccc3)cc(=O)oc2c1	117.9	-	.	-
COCCNC(=O)C1CC2Cn3c(nc4cc5ccccc5cc43)C2N1C (stereo not drawn)	-	-	-	-
O=C(NC[C@@H]1N[C@@H](CO)[C@@H]1c1ccccc1)c1ccccc1F	29.2	-	-	-
COc1ccccc1C(=O)NNC(=O)C(=O)NCc1ccccc1	-	-	.	-
CO[C@@H]1CN(C)C(=O)c2cc(NS(=O)(=O)c3ccccc3)ccc2OC[C@H](C)N(C)C[C@H]1C	20.9	-	-	-
CCCC(=O)Nc1ccc2c(c1)C(=O)N(C)C[C@@H](OC)[C@@H](C)CN(C(=O)c1ccccc1F)[C@H](C)CO2	-	-	-	-
CC1CCCCN1C(=O)COC(=O)C1CCN(S(=O)(=O)c2ccc(Cl)c(C(F)(F)F)c2)CC1 (stereo not drawn)	27	-	-	-
CC(C)Cn1c(SCC(=O)N2CCN(S(=O)(=O)c3ccccc3)CC2)nc2ccccc21	.	-	.	.
CCCCN(C(=S)NC(=O)c1ccccc1)c1c(N)n(Cc2ccccc2)c(=O)[nH]c1=O	-	-	40	-
